For assay [1], the species on record is Rattus norvegicus. Put plainly: Antagonism determined in rat stomach against AII. The class given is functional. The following applies: read-out: pA2 (converted).
The species named for assay [2] is Oryctolagus cuniculus. Put plainly: Antagonism determined in rabbit aorta against AII. The class given is functional. Particulars: read-out: pA2 (converted).
The species entered for assay [3] is Rattus norvegicus. Put plainly: Time course for AII (6 ng) induced pressor response in rats to return to 50% of pretreatment level after a bolus injection of 10 microg. The class given is functional, organism-based. In a few lines:
(§1)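 Female Wistar rats were anesthetized with pentobarbital sodium (30 mg/kg), vagotomized, cannulated in the carotid artery and femoral vein, and given pentolinium tartrate (5 mg/200 g). After a bolus injection of inhibitor, 6 ng AII was injected at 15-min intervals while blood pressure was recorded by transducer. The read-out is the time for the pressor response to recover to 50% of pretreatment.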

The species named for assay [4] is Rattus norvegicus. Put plainly: Time course for AII (6 ng) induced pressor response in rats to return to 50% of pretreatment level after a bolus injection of 100 microg. The class given is functional, organism-based. In a few lines:
as §1

The species named for assay [5] is Rattus norvegicus. In words: Time course for AII (6 ng) induced pressor response in rats to return to 50% of pretreatment level after a bolus injection of 30 microg. The class given is functional, organism-based. In a few lines:
as §1

The species entered for assay [6] is Rattus norvegicus. In words: In vitro agonistic activity against angiotensin II was determined to produce 25% maximal response in rat stomach at a dose of 50 ng/mL. The class given is functional.
The species named for assay [7] is Oryctolagus cuniculus. Put plainly: Dose required to produce(to produce 25% maximal response) In vitro agonistic activity against angiotensin II in rabbit aorta. The class given is functional. In a few lines:
(§2)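 Isolated rabbit aorta or rat stomach strips were used. Agonist activity (%) is the AII dose producing 25% of maximal response divided by the analogue dose producing the same response. Each value comes from 3 experiments.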

For assay [8], the species on record is Rattus norvegicus. In words: In vitro agonistic activity against angiotensin II was determined to produce 25% maximal response in rat stomach at a dose of 10 ng/mL. The class given is functional.
The species entered for assay [9] is Rattus norvegicus. In words: Dose required to produce(to produce 25% maximal response) In vitro agonistic activity against angiotensin II in rat stomach. The class given is functional. In a few lines: as §2
The species named for assay [10] is Oryctolagus cuniculus. Put plainly: In vitro antagonistic activity against angiotensin II was determined to produce 25% maximal response in rabbit aorta at a dose of 10 ng/mL.
The species entered for assay [11] is Oryctolagus cuniculus. In words: In vitro antagonistic activity against angiotensin II was determined to produce 25% maximal response in rabbit aorta at a dose of 50 ng/mL.
The species entered for assay [12] is Rattus norvegicus. Put plainly: Time course for AII (6 ng) induced pressor response in rats to return to 50% of pretreatment level after a bolus injection of 50 microg. The class given is functional, organism-based. In a few lines:
as §1

Assay [13] is filed under the species Rattus norvegicus. In words: Time course for AII (6 ng) induced pressor response in rats to return to 50% of pretreatment level after a bolus injection of 3 microg. The class given is functional, organism-based. In a few lines:
as §1

The species named for assay [14] is Rattus norvegicus. In words: Antagonistic potency determined in rat stomach at 10 ng/mL expressed as dose ratio of AII to produce 25% of control maximal response. The class given is functional.
Assay [15] is filed under the species Oryctolagus cuniculus. Put plainly: Antagonistic potency determined in rabbit aorta at 1 ng/mL expressed as dose ratio of AII to produce 25% of control maximal response. The class given is functional.
The species named for assay [16] is Rattus norvegicus. In words: Antagonistic potency determined in rat stomach at 1 ng/mL expressed as dose ratio of AII to produce 25% of control maximal response. The class given is functional.
The species entered for assay [17] is Oryctolagus cuniculus. In words: Dose required to produce(25% maximal response) In vitro agonistic activity against angiotensin II in rabbit aorta. The class given is functional. In a few lines: as §2
The species named for assay [18] is Rattus norvegicus. Put plainly: Dose required to produce( 25% maximal response) In vitro agonistic activity against angiotensin II in rat stomach. The class given is functional. In a few lines: as §2
The species entered for assay [19] is Oryctolagus cuniculus. Put plainly: Antagonistic potency determined in rabbit aorta at 10 ng/mL expressed as dose ratio of AII to produce 25% of control maximal response. The class given is functional.
Assay [20] is filed under the species Rattus norvegicus. Put plainly: Time course for AII (6 ng) induced pressor response in rats to return to 50% of pretreatment level after a bolus injection of 1 microg. The class given is functional, organism-based. In a few lines: as §1
For assay [21], the species on record is Rattus norvegicus. In words: Time course for AII (6 ng) induced pressor response in rats to return to 50% of pretreatment level after a bolus injection of 5 microg. The class given is functional, organism-based. In a few lines: as §1

The source of these data is ChEMBL document CHEMBL1123764, “Long-acting angiotensin II inhibitors containing hexafluorovaline in position 8” (J Med Chem, 1987).

As to `CNCC(=O)N[C@@H](CCCN=C(N)N)C(=O)N[C@H](C(=O)N[C@@H](Cc1ccc(O)cc1)C(=O)N[C@H](C(=O)N[C@@H](Cc1c[nH]cn1)C(=O)N1CCC[C@H]1C(=O)N[C@H](C(=O)O)C(C(F)(F)F)C(F)(F)F)C(C)C)C(C)C` [listing 1 of 3 here], the values for the Kb in assay [1] and in assay [2] were 0.851 nM and 0.832 nM, respectively.

With `CNCC(=O)N[C@@H](CCCNC(=N)N)C(=O)N[C@H](C(=O)N[C@@H](Cc1ccc(O)cc1)C(=O)N[C@H](C(=O)N[C@@H](Cc1cnc[nH]1)C(=O)N1CCC[C@H]1C(=O)N[C@@H](C)C(=O)O)C(C)C)C(C)C`, the Recovery time in [3] is 11 min; in assay [4] it was 18 min; in assay [5], 13.7 min.

For `CNCC(=O)N[C@@H](CCCN=C(N)N)C(=O)N[C@H](C(=O)N[C@@H](Cc1ccc(O)cc1)C(=O)N[C@H](C(=O)N[C@@H](Cc1c[nH]cn1)C(=O)N1CCC[C@H]1C(=O)N[C@@H](C(=O)O)C(C(F)(F)F)C(F)(F)F)C(C)C)C(C)C` [listing 1 of 3 here], the Potency in [6] is 4.1; in assay [8], 2. For the same compound, the Activity in assay [7] worked out at 0%; in [9], 0.03%. In addition, the figures for the Dose ratio in assay [10] and in [11] were 2.1 and 42, respectively.

Take H-DRVYVHPF-OH [[Val5] - ANGIOTENSIN II]: the Activity in assay [7] and in assay [9] was 100% in each case.

As for `CNCC(=O)N[C@@H](CCCN=C(N)N)C(=O)N[C@H](C(=O)N[C@@H](Cc1ccc(O)cc1)C(=O)N[C@H](C(=O)N[C@@H](Cc1c[nH]cn1)C(=O)N1CCC[C@H]1C(=O)N[C@@H](CC(C)C)C(=O)O)C(C)C)C(C)C`, the Kb in assay [1] is 2.51 nM; in [2] it was 1.95 nM.

Consider `CNCC(=O)N[C@@H](CCCN=C(N)N)C(=O)N[C@H](C(=O)N[C@@H](Cc1ccc(O)cc1)C(=O)N[C@H](C(=O)N[C@@H](Cc1c[nH]cn1)C(=O)N1CCC[C@H]1C(=O)N[C@H](CC(C)C)C(=O)O)C(C)C)C(C)C`, for which the Recovery time came to 37.6 min in assay [12], 23.6 min in assay [3], 13.5 min in [13] and 34.5 min in assay [5].

For the compound `CNCC(=O)N[C@@H](CCCN=C(N)N)C(=O)N[C@H](C(=O)N[C@@H](Cc1ccc(O)cc1)C(=O)N[C@H](C(=O)N[C@@H](Cc1c[nH]cn1)C(=O)N1CCC[C@H]1C(=O)N[C@@H](C(=O)O)C(C(F)(F)F)C(F)(F)F)C(C)C)C(C)C` [listing 2 of 3 here], the Kb in assay [1] and in assay [2] was 7.94 nM throughout.

With `CNCC(=O)N[C@@H](CCCN=C(N)N)C(=O)N[C@H](C(=O)N[C@@H](Cc1ccc(O)cc1)C(=O)N[C@H](C(=O)N[C@@H](Cc1c[nH]cn1)C(=O)N1CCC[C@H]1C(=O)N[C@H](C(=O)O)C(C(F)(F)F)C(F)(F)F)C(C)C)C(C)C` [listing 2 of 3 here], the Potency is listed as 51.7 in assay [14], 6.1 in assay [15], 2.2 in assay [16] and 294 in assay [19]. Also, the Activity in [17] is on record as 1.1%; in assay [18], 0.8%.

For the compound `CNCC(=O)N[C@@H](CCCN=C(N)N)C(=O)N[C@H](C(=O)N[C@@H](Cc1ccc(O)cc1)C(=O)N[C@H](C(=O)N[C@@H](Cc1c[nH]cn1)C(=O)N1CCC[C@H]1C(=O)N[C@@H](C(=O)O)C(C(F)(F)F)C(F)(F)F)C(C)C)C(C)C` [listing 3 of 3 here], the Recovery time in assay [3] was 60.1 min; in [13] it was 32.3 min; in assay [20], 12.5 min.

`CNCC(=O)N[C@@H](CCCN=C(N)N)C(=O)N[C@H](C(=O)N[C@@H](Cc1ccc(O)cc1)C(=O)N[C@H](C(=O)N[C@@H](Cc1c[nH]cn1)C(=O)N1CCC[C@H]1C(=O)N[C@H](C(=O)O)C(C(F)(F)F)C(F)(F)F)C(C)C)C(C)C` [listing 3 of 3 here]: the Recovery time was determined as 73.6 min in [3], 19 min in assay [13], 40.6 min in assay [21] and 5.8 min in assay [20].
